Assay results: ChEMBL document CHEMBL1811821, “Cystic fibrosis: a new target for 4-Imidazo[2,1-b]thiazole-1,4-dihydropyridines” (J Med Chem, 2011)
pEC50, pIC50, pKd: −log10 of the molar value. Calls of active or inactive are those of the source. The calls are words filed in the database; no cut-off is given here.

Key:
[1] = Negative ionotropic activity in potassium depolarized guinea pig longitudinal smooth muscle assessed as inhibition of calcium-induced contraction; format: functional, Cavia porcellus
[2] = Bronchodilatory activity in guinea pig trachea assessed as inhibition of carbachol-induced contraction at 10^-5 M; format: functional; conditions: Cavia porcellus
[3] = Bronchodilatory activity in guinea pig trachea assessed as inhibition of carbachol-induced contraction; format: functional, tissue-based, Cavia porcellus
[4] = tested on: Cystic fibrosis transmembrane conductance regulator (Homo sapiens), P13569 [F508del]; assay: Activity at CFTR F508 deletion mutant expressed in forskolin-stimulated FRT cells assessed as maximal increase in iodine influx measured as YFP quenching rate after 24 hrs by fluorescence assay; format: cell-based
Chain of Cystic fibrosis transmembrane conductance regulator (Homo sapiens), P13569 [F508del] (P13569 as listed by the source): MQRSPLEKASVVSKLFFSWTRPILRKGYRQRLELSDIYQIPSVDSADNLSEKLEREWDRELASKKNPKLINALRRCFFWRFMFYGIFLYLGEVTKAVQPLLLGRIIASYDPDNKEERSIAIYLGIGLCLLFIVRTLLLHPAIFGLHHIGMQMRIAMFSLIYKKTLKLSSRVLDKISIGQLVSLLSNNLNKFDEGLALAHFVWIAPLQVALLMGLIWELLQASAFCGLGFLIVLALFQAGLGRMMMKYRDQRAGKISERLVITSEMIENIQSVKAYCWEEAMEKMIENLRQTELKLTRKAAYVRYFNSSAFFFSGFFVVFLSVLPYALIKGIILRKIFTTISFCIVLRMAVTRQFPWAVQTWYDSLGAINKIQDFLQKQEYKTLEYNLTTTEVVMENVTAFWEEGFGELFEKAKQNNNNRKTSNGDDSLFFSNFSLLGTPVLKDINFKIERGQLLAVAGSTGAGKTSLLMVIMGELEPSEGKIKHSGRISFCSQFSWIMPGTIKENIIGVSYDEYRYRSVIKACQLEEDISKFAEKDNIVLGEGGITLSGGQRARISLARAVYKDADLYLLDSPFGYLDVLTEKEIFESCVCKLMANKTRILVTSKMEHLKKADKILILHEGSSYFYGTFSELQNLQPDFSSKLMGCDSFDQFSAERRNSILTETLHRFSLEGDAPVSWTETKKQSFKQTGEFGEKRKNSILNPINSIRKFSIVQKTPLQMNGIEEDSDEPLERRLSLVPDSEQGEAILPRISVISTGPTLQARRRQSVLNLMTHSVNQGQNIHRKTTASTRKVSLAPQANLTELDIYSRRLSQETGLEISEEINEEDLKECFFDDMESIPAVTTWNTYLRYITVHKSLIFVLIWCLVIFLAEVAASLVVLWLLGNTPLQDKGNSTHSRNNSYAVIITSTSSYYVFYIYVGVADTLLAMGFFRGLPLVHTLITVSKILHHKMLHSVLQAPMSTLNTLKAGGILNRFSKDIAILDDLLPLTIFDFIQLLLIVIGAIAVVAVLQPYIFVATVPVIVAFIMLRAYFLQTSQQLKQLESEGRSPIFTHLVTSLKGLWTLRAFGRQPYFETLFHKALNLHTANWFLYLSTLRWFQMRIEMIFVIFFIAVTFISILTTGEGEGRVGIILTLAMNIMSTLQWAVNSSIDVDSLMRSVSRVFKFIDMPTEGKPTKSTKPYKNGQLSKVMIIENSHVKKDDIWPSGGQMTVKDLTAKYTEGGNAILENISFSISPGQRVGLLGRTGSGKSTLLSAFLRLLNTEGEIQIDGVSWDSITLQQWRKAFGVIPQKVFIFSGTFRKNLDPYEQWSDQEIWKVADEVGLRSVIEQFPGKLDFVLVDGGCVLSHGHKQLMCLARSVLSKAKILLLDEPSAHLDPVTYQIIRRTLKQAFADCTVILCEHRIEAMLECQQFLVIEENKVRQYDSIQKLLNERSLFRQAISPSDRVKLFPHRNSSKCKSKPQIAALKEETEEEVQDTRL
Procedure, shortened: (§1)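 ΔF508-CFTR and halide-sensitive YFP coexpressed in FRT cells, held at 27 °C for 24 h for rescue, then stimulated 30–40 min with 20 μM forskolin with or without compound at 0.2, 2 and 20 μM. Fluorescence read before and after I– addition (100 mM final). Normalized decay fitted exponentially for maximal quenching rate; dose–response fitted with Hill equation for potency and maximal effect. Three independent determinations.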

[5] = Binding affinity to CFTR F508 deletion mutant expressed in forskolin-stimulated FRT cells assessed as increase in iodine influx measured as YFP quenching rate after 24 hrs by fluorescence assay; format: cell-based; procedure, shortened: as §1
[6] = tested on: Cystic fibrosis transmembrane conductance regulator (Homo sapiens), P13569 [F508del]; assay: Activity at CFTR F508 deletion mutant expressed in forskolin-stimulated FRT cells assessed as maximal increase in iodine influx measured as YFP quenching rate at 0.2 uM after 24 hrs by fluorescence assay; format: cell-based; procedure, shortened: as §1
[7] = Negative chronotropic activity against potassium-induced contraction in guinea pig right atrium assessed as decrease atrial rate at 10^-7 M relative to control; format: functional; conditions: Cavia porcellus, Cardiac atrium
Procedure, shortened: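 Isolated spontaneously beating guinea pig right atrium with pretreatment heart rate of 165–190 beats/min. Compound was added cumulatively. Atrial rate decrease at the stated concentration is given as percent change from control, mean ± SEM, n = 7–8. Control versus treated values at each concentration were compared by Student's t-test at P < 0.05.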

[8] = Negative ionotropic activity against potassium-induced contraction in guinea pig left atrium assessed as […] at 10^-5 M relative to control; format: functional; conditions: Cavia porcellus, Cardiac atrium
Procedure, shortened: (§2)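 Isolated guinea pig left atrium paced at 1 Hz. Drugs added cumulatively. Negative inotropic effect expressed as percent change from control, n = 5–6. […] Student's t-test against control at each concentration, P < 0.05. Mean ± SEM.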

Aorta [9] = assay: Vasorelaxant activity in potassium depolarized guinea pig aortic strip assessed as inhibition of calcium-induced contraction at 5 X 10^-7 M; format: functional; conditions: Cavia porcellus
Procedure, shortened: (§3)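 Guinea pig aortic strips depolarized with 80 mM K+, with cumulative drug addition. Relaxation given as mean ± SEM. […] Student's t-test against control, P < 0.05.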

[10] = Ratio EC50 for nifedipine to compound for negative […] activity against potassium-induced contraction in left atrium of guinea pig; format: functional, Cavia porcellus, Cardiac atrium
Cavia porcellus [11] = species on record: Cavia porcellus; assay: Negative ionotropic activity in potassium depolarized guinea pig longitudinal smooth muscle assessed as inhibition of calcium-induced contraction at 10^-8 M; format: functional
[12] = Negative ionotropic activity against potassium-induced contraction in guinea pig left atrium assessed as decrease in developed tension; conditions: Cavia porcellus, Cardiac atrium
[13] = Negative chronotropic activity against potassium-induced contraction in guinea pig right atrium assessed as decrease atrial rate; format: functional, tissue-based; conditions: Cavia porcellus, Cardiac atrium
Procedure, shortened: (§4)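 Spontaneously beating isolated guinea pig right atrium, pretreatment rate 165–190 beats/min. Drugs added cumulatively. Decrease in atrial rate expressed as percent change from control, n = 7–8. […] Control versus treated tested at each concentration by Student's t-test, P < 0.05. Mean ± SEM.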

Aorta [14] = assay: Vasorelaxant activity in potassium depolarized guinea pig aortic strip assessed as inhibition of calcium-induced contraction at 10^-6 M; format: functional; conditions: Cavia porcellus; procedure, shortened: as §3
Aorta [15] = assay: Vasorelaxant activity in potassium depolarized guinea pig aortic strip assessed as inhibition of calcium-induced contraction; format: functional, tissue-based; conditions: Cavia porcellus; procedure, shortened: as §3
Cavia porcellus [16] = species on record: Cavia porcellus; assay: […] activity in potassium depolarized guinea pig longitudinal smooth muscle assessed as inhibition of calcium-induced contraction at 5 X 10^-9 M; format: functional
[17] = Bronchodilatory activity in guinea pig trachea assessed as inhibition of carbachol-induced contraction at 10^-4 M; format: functional; conditions: Cavia porcellus
[18] = Negative chronotropic activity against potassium-induced contraction in guinea pig right atrium assessed as decrease atrial rate at 10^-6 M relative to control; format: functional; conditions: Cavia porcellus, Cardiac atrium; procedure, shortened: as §4
[19] = Negative ionotropic activity against potassium-induced contraction in guinea pig left atrium assessed as […] at 10^-4 M relative to control; format: functional; conditions: Cavia porcellus, Cardiac atrium; procedure, shortened: as §2
Aorta [20] = assay: Vasorelaxant activity in potassium depolarized guinea pig aortic strip assessed as inhibition of calcium-induced contraction at 10^-4 M; format: functional; conditions: Cavia porcellus; procedure, shortened: as §3
Cavia porcellus [21] = species on record: Cavia porcellus; assay: Negative ionotropic activity in potassium depolarized guinea pig longitudinal smooth muscle assessed as inhibition of calcium-induced contraction at 10^-7 M; format: functional
[22] = Negative chronotropic activity against potassium-induced contraction in guinea pig right atrium assessed as decrease atrial rate at 10^-5 M relative to control; format: functional; conditions: Cavia porcellus, Cardiac atrium; procedure, shortened: as §4
[23] = Negative ionotropic activity against potassium-induced contraction in guinea pig left atrium assessed as […] at 5 X 10^-5 M relative to control; format: functional; conditions: Cavia porcellus, Cardiac atrium; procedure, shortened: as §2
[24] = Ratio EC50 for negative chronotropic activity against potassium-induced contraction in guinea pig right atrium to EC50 for negative […] activity against potassium-induced contraction in guinea pig left atrium; format: functional, Cavia porcellus, Cardiac atrium
Cavia porcellus [25] = species on record: Cavia porcellus; assay: Negative ionotropic activity in potassium depolarized guinea pig longitudinal smooth muscle assessed as inhibition of calcium-induced contraction at 10^-6 M; format: functional
Cavia porcellus [26] = species on record: Cavia porcellus; assay: Negative ionotropic activity in potassium depolarized guinea pig longitudinal smooth muscle assessed as inhibition of calcium-induced contraction at 10^-5 M; format: functional
[27] = Ratio IC50 for nifedipine to compound for bronchodilatory activity in guinea pig trachea assessed as carbachol-induced contraction; format: functional, Cavia porcellus
[28] = tested on: Cystic fibrosis transmembrane conductance regulator (Homo sapiens), P13569 [F508del]; assay: Activity at CFTR F508 deletion mutant expressed in forskolin-stimulated FRT cells assessed as maximal increase in iodine influx measured as YFP quenching rate after 24 hrs by fluorescence assay relative to nifedipine; format: cell-based; procedure, shortened: as §1
[29] = Negative ionotropic activity against potassium-induced contraction in guinea pig left atrium assessed as […] at 5 X 10^-7 M relative to control; format: functional; conditions: Cavia porcellus, Cardiac atrium; procedure, shortened: as §2
Aorta [30] = assay: Vasorelaxant activity in potassium depolarized guinea pig aortic strip assessed as inhibition of calcium-induced contraction at 10^-5 M; format: functional; conditions: Cavia porcellus; procedure, shortened: as §3
Cavia porcellus [31] = species on record: Cavia porcellus; assay: Negative ionotropic activity in potassium depolarized guinea pig longitudinal smooth muscle assessed as inhibition of calcium-induced contraction at 3 X 10^-7 M; format: functional
Cavia porcellus [32] = species on record: Cavia porcellus; assay: Negative ionotropic activity in potassium depolarized guinea pig longitudinal smooth muscle assessed as inhibition of calcium-induced contraction at 5 X 10^-5 M; format: functional
[33] = Negative chronotropic activity against potassium-induced contraction in guinea pig right atrium assessed as decrease atrial rate at 10^-4 M relative to control; format: functional; conditions: Cavia porcellus, Cardiac atrium; procedure, shortened: as §4
[34] = Negative ionotropic activity against potassium-induced contraction in guinea pig left atrium assessed as […] at 5 X 10^-6 M relative to control; format: functional; conditions: Cavia porcellus, Cardiac atrium; procedure, shortened: as §2
Aorta [35] = assay: Vasorelaxant activity in potassium depolarized guinea pig aortic strip assessed as inhibition of calcium-induced contraction at 5 X 10^-5 M; format: functional; conditions: Cavia porcellus; procedure, shortened: as §3
Cavia porcellus [36] = species on record: Cavia porcellus; assay: Negative ionotropic activity in potassium depolarized guinea pig longitudinal smooth muscle assessed as inhibition of calcium-induced contraction at 5 X 10^-7 M; format: functional
[37] = Bronchodilatory activity in guinea pig trachea assessed as inhibition of carbachol-induced contraction at 10^-7 M; format: functional; conditions: Cavia porcellus
[38] = Negative chronotropic activity against potassium-induced contraction in guinea pig right atrium assessed as decrease atrial rate at 5 X 10^-7 M relative to control; format: functional; conditions: Cavia porcellus, Cardiac atrium; procedure, shortened: as §4
[39] = Negative ionotropic activity against potassium-induced contraction in guinea pig left atrium assessed as […] at 10^-7 M relative to control; format: functional; conditions: Cavia porcellus, Cardiac atrium; procedure, shortened: as §2

| SMILES | pIC50 [1] | inhibition at 10 µM [2] | pIC50 [3] | Emax [4] | pKd [5] | Activity [6] | pEC50 [12] | pEC50 [13] | inhibition at 100 µM (Aorta [20]) | also measured |
| --- | --- | --- | --- | --- | --- | --- | --- | --- | --- | --- |
| COC(=O)C1=C(C)NC(C)=C(C(=O)OC)C1c1c(-c2ccc(C(F)(F)F)cc2)nc2sccn12 | 8.34 | 67% | 7.21 | 64 ms-1 | 5.49 | inactive | 6.92 | – | – | inhibition at 0.1 µM [7]: 33%; inhibition at 10 µM [8]: 96%; inhibition at 0.5 µM (Aorta [9]): 36%; Ratio EC50 [10]: 2.6; inhibition (Cavia porcellus [11]): 69% |
| COC(=O)C1=C(C)NC(C)=C(C(=O)OC)C1c1ccccc1[N+](=O)[O-] [NIFEDIPINE] | – | 62% | 7.02 | 58 ms-1 | 5.54 | – | 6.59 | 7.41 | – | inhibition at 0.1 µM [7]: 85%; inhibition at 10 µM [8]: 97%; inhibition at 1 µM (Aorta [14]): 82%; pIC50 (Aorta [15]): 8.05; inhibition (Cavia porcellus [16]): 70% |
| CCOC(=O)C1=C(C)NC(C)=C(C(=O)OCC)C1c1c(C(F)(F)F)nc2sccn12 | 7.85 | – | 5.95 | 60 ms-1 | 4.71 | inactive | 5.97 | – | 48% | inhibition at 100 µM [17]: 77%; inhibition at 1 µM [18]: 40%; inhibition at 100 µM [19]: 93%; inhibition (Cavia porcellus [21]): 90% |
| C=CCOC(=O)C1=C(C)NC(C)=C(C(=O)OCC=C)C1c1c(-c2ccc(C(F)(F)F)cc2)nc2sc(C)c(C)n12 | 6.34 | – | – | 42 ms-1 | 6.49 | inactive | 6.57 | 5.05 | 32% | inhibition at 10 µM [22]: 52%; inhibition at 50 µM [23]: 93%; Ratio EC50 [24]: 33; inhibition (Cavia porcellus [25]): 72% |
| C=CCOC(=O)C1=C(C)NC(C)=C(C(=O)OCC=C)C1c1ccc(C(C)(C)C)cc1 | 5.73 | 68% | 9.23 | 56 ms-1 | 6.77 | – | 8.66 | – | – | inhibition (Cavia porcellus [26]): 52%; Ratio IC50 [27]: 163; Ratio [28]: 17; inhibition at 10 µM [22]: 5%; inhibition at 0.5 µM [29]: 71%; inhibition at 10 µM (Aorta [30]): 12% |
| COC(=O)C1=C(C)NC(C)=C(C(=O)OC)C1c1c(C(F)(F)F)nc2sccn12 | 6.68 | – | – | 60 ms-1 | 4.55 | inactive | – | – | – | inhibition (Cavia porcellus [31]): 70% |
| O=c1c(-c2ccc(O)cc2)coc2cc(O)cc(O)c12 [GENISTEIN] | 5.00 | 14% | – | 61 ms-1 | – | – | 7.55 | 4.35 | – | inhibition (Cavia porcellus [32]): 84%; inhibition at 100 µM [33]: 68%; inhibition at 5 µM [34]: 71%; inhibition at 50 µM (Aorta [35]): 22% |
| COC(=O)C1=C(C)NC(C)=C(C(=O)OC)C1c1c(-c2cccc(C(F)(F)F)c2)nc2sccn12 | 7.44 | – | – | 65 ms-1 | 5.55 | inactive | – | – | – | inhibition (Cavia porcellus [36]): 96%; inhibition at 0.1 µM [37]: 19%; Ratio EC50 [24]: 12 |
| CCOC(=O)C1=C(C)NC(C)=C(C(=O)OCC)C1c1c(-c2ccc(C(F)(F)F)cc2)nc2sccn12 | 9.06 | 57% | 6.89 | 42 ms-1 | 6.74 | inactive | 7.48 | 6.82 | 6% | inhibition at 0.5 µM [38]: 64%; inhibition at 0.1 µM [39]: 90%; inhibition (Cavia porcellus [16]): 83% |
| COC(=O)C1=C(C)NC(C)=C(C(=O)OC)C1c1c(-c2ccc(OC(F)(F)F)cc2)nc2sccn12 | 8.48 | 26% | – | 64 ms-1 | 5.46 | inactive | 5.63 | – | – | inhibition at 100 µM [33]: 33%; inhibition at 100 µM [19]: 89%; inhibition at 1 µM (Aorta [14]): 60%; pIC50 (Aorta [15]): 7.80; inhibition (Cavia porcellus [11]): 73% |
